From ChEMBL document CHEMBL1140069, “In vitro antifungal activity of polyfunctionalized 2-(hetero)arylquinolines prepared through imino Diels-Alder reactions” (2008)
Values after ≈ are worked out from the molar mass of the structure shown.

How the values were obtained:
Assay type in all cases: functional
Nannizzia gypsea = experiment: Antifungal activity against Microsporum gypseum C115 after 48 hrs by broth microdilution technique
How it was run: (§1)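 CLSI broth microdilution: M-27 A2 for yeasts and M-38 A for filamentous fungi. Medium is RPMI-1640 buffered to pH 7.0 with MOPS. Compound is diluted twofold from 250 to 0.98, final DMSO ≤2%. Inoculum is 1–5 × 10³ CFU/mL. Plates are incubated at 35 °C in a moist, dark chamber and read visually at 48 h. MIC100 is the lowest concentration giving total growth inhibition versus drug-free control.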

Aspergillus fumigatus = experiment: Antifungal activity against Aspergillus fumigatus ATTC 26934 after 48 hrs by broth microdilution technique; how it was run: as §1
Aspergillus niger = experiment: Antifungal activity against Aspergillus niger ATCC 9029 after 48 hrs by broth microdilution technique; conditions: ATCC 9029, 48 h; how it was run: as §1
[1] = test system: Trichophyton mentagrophytes; experiment: Antifungal activity against Trichophyton mentagrophytes ATCC 9972 after 48 hrs by broth microdilution technique; conditions: ATCC 9972, 48 h; how it was run: as §1
Cryptococcus neoformans = experiment: Antifungal activity against Cryptococcus neoformans ATCC 32264 after 48 hrs by broth microdilution technique; conditions: ATCC 32264, 48 h; how it was run: as §1
Trichophyton rubrum = experiment: Antifungal activity against Trichophyton rubrum C110 after 48 hrs by broth microdilution technique; conditions: read-out: MIC; how it was run: as §1
Candida albicans = experiment: Antifungal activity against Candida albicans ATCC 10231 after 48 hrs by broth microdilution technique; conditions: ATCC 10231, 48 h; how it was run: as §1
Saccharomyces cerevisiae = experiment: Antifungal activity against Saccharomyces cerevisiae ATCC 9763 after 48 hrs by broth microdilution technique; conditions: ATCC 9763, 48 h; how it was run: as §1
Aspergillus flavus = experiment: Antifungal activity against Aspergillus flavus ATCC 9170 after 48 hrs by broth microdilution technique; conditions: ATCC 9170, 48 h; how it was run: as §1

| SMILES | MIC (Nannizzia gypsea) [µg/mL] | MIC (Aspergillus fumigatus) [µg/mL] | MIC (Aspergillus niger) [µg/mL] | MIC [1] [µg/mL] | MIC (Cryptococcus neoformans) [µg/mL] | MIC (Trichophyton rubrum) [µg/mL] | MIC (Candida albicans) [µg/mL] | MIC (Saccharomyces cerevisiae) [µg/mL] | MIC (Aspergillus flavus) [µg/mL] |
| --- | --- | --- | --- | --- | --- | --- | --- | --- | --- |
| CCc1cccc2c(C)cc(-c3ccncc3)nc12 | > 250 | > 250 | > 250 | > 250 | > 250 | > 250 | > 250 | > 250 | > 250 |
| O=[N+]([O-])c1ccc2nc(-c3ccccc3)ccc2c1 | > 250 | > 250 | > 250 | > 250 | > 250 | > 250 | > 250 | > 250 | > 250 |
| COc1ccc2nc(-c3cccs3)ccc2c1 | > 250 | > 250 | > 250 | > 250 | > 250 | > 250 | > 250 | > 250 | > 250 |
| CCc1ccc2nc(-c3cccc([N+](=O)[O-])c3)ccc2c1 | > 250 | > 250 | > 250 | > 250 | > 250 | > 250 | > 250 | > 250 | > 250 |
| c1ccc2nc(-c3ccc4c(c3)OCO4)ccc2c1 | > 250 | > 250 | > 250 | > 250 | > 250 | > 250 | > 250 | > 250 | > 250 |
| Clc1ccc2nc(-c3ccccc3)ccc2c1 | > 250 | > 250 | > 250 | > 250 | > 250 | > 250 | > 250 | > 250 | > 250 |
| Oc1ccc2nc(-c3ccccc3)ccc2c1 | 125 (≈ 565 µM) | > 250 | > 250 | 250 (≈ 1130 µM) | > 250 | 125 (≈ 565 µM) | > 250 | > 250 | > 250 |
| COc1cc(OC)c2nc(-c3ccc4c(c3)OCO4)ccc2c1 | > 250 | > 250 | > 250 | > 250 | > 250 | > 250 | > 250 | > 250 | > 250 |
| c1ccc(-c2ccc3cc4c(cc3n2)OCO4)cc1 | 250 (≈ 1000 µM) | > 250 | > 250 | 250 (≈ 1000 µM) | 125 (≈ 501 µM) | 250 (≈ 1000 µM) | > 250 | > 250 | > 250 |

More lines, now with the values ahead:

| MIC (Nannizzia gypsea) [µg/mL] | MIC (Aspergillus fumigatus) [µg/mL] | MIC (Aspergillus niger) [µg/mL] | MIC [1] [µg/mL] | MIC (Cryptococcus neoformans) [µg/mL] | MIC (Trichophyton rubrum) [µg/mL] | MIC (Candida albicans) [µg/mL] | MIC (Saccharomyces cerevisiae) [µg/mL] | MIC (Aspergillus flavus) [µg/mL] | SMILES |
| --- | --- | --- | --- | --- | --- | --- | --- | --- | --- |
| > 250 | > 250 | > 250 | > 250 | > 250 | > 250 | > 250 | > 250 | > 250 | Clc1ccc2nc(-c3cccs3)ccc2c1 |
| > 250 | > 250 | > 250 | > 250 | > 250 | > 250 | > 250 | > 250 | > 250 | Cc1cc(C)c2ccc(-c3ccccc3)nc2c1 |
| > 250 | > 250 | > 250 | > 250 | > 250 | > 250 | > 250 | > 250 | > 250 | Cc1ccc2nc(-c3ccc4c(c3)OCO4)ccc2c1 |
| 125 (≈ 555 µM) | > 250 | > 250 | 125 (≈ 555 µM) | > 250 | 125 (≈ 555 µM) | > 250 | > 250 | > 250 | COc1ccc2nc(-c3ccco3)ccc2c1 |
